Test results published in ChEMBL document CHEMBL1153370, “New pyridazine derivatives: synthesis, chemistry and biological activity” (2009).

Columns and labels:
Type in all cases: functional
Staphylococcus aureus [1] = test: Antibacterial activity Staphylococcus aureus ATCC 25923 after 24 hrs at 30 degC by agar diffusion technique
Method in brief: (§1)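 Agar diffusion method. Bacteria were maintained on Mueller Hinton agar, and the agar medium was inoculated with each test organism. Plates were incubated 24 h at 30 °C, then the diameter of the inhibition zone was measured in mm and reported as the mean diameter.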

Escherichia coli [2] = test: Antibacterial activity Escherichia coli ATCC 25922 after 24 hrs at 30 degC by agar diffusion technique; method in brief: as §1
Micrococcus luteus [3] = test: Antibacterial activity Sarcina lutea ATCC 9341 after 24 hrs at 30 degC by agar diffusion technique; method in brief: as §1
Candida albicans = test: Antifungal activity Candida albicans ATCC 10231 after 48 hrs at 28 degC by agar diffusion technique
Method in brief: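 Fungi were maintained on Mueller Hinton agar and tested by diffusion on agar seeded with the organism. After 48 h incubation at 28 °C, the inhibition zone diameter (mm, mean) was measured.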

Bacillus subtilis [4] = test: Antibacterial activity Bacillus subtilis after 24 hrs at 30 degC by agar diffusion technique; method in brief: as §1
Pseudomonas aeruginosa [5] = test: Antibacterial activity Pseudomonas aeruginosa after 24 hrs at 30 degC by agar diffusion technique; method in brief: as §1
Pseudomonas aeruginosa [6] = test: Antibacterial activity Pseudomonas aeruginosa at 30 ug/disk after 24 hrs at 30 degC by agar diffusion technique; details: read-out: Diameter of inhibition zone; method in brief: as §1
Escherichia coli [7] = test: Antibacterial activity Escherichia coli ATCC 25922 at 30 ug/disk after 24 hrs at 30 degC by agar diffusion technique; details: ATCC 25922, 24 h, read-out: Diameter of inhibition zone
Method in brief: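 Agar diffusion method; organisms kept on Mueller Hinton agar, and agar media were inoculated with the test culture. Bacterial plates incubated 24 h at 30 °C, then diameter of the inhibition zone measured in mm (mean diameter).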

Bacillus subtilis [8] = test: Antibacterial activity Bacillus subtilis at 30 ug/disk after 24 hrs at 30 degC by agar diffusion technique; details: read-out: Diameter of inhibition zone; method in brief: as §1
Micrococcus luteus [9] = test: Antibacterial activity Sarcina lutea ATCC 9341 at 30 ug/disk after 24 hrs at 30 degC by agar diffusion technique; details: ATCC 9341, 24 h, read-out: Diameter of inhibition zone; method in brief: as §1
Staphylococcus aureus [10] = test: Antibacterial activity Staphylococcus aureus ATCC 25923 at 30 ug/disk after 24 hrs at 30 degC by agar diffusion technique; details: ATCC 25923, 24 h, read-out: Diameter of inhibition zone; method in brief: as §1

Row | SMILES | Diameter of inhibition zone (Staphylococcus aureus [1]) [mm] | Diameter of inhibition zone (Escherichia coli [2]) [mm] | Diameter of inhibition zone (Micrococcus luteus [3]) [mm] | Diameter of inhibition zone (Candida albicans) [mm] | Diameter of inhibition zone (Bacillus subtilis [4]) [mm] | Diameter of inhibition zone (Pseudomonas aeruginosa [5]) [mm] | zone of inhibition at 30 µg/disc (Pseudomonas aeruginosa [6]) [mm] | zone of inhibition at 30 µg/disc (Escherichia coli [7]) [mm] | zone of inhibition at 30 µg/disc (Bacillus subtilis [8]) [mm] | zone of inhibition at 30 µg/disc (Micrococcus luteus [9]) [mm] | zone of inhibition at 30 µg/disc (Staphylococcus aureus [10]) [mm]
1 | COC(=O)[C@@H]1[C@H](C(=O)OC)[C@H](C(=O)c2ccc(F)cc2)N2N=CC=C[C@@H]12 | 29 | 35 | 60 | 24 | 37 | 18 |  |  |  |  | 
2 | CCOC(=O)c1cc(C(=O)c2ccc(C)cc2)n2ncccc12 | 40 | 25 | 56 | 28 | 37 | 18 |  |  |  |  | 
3 | N#C[C@H]1C[C@@H](C(=O)c2ccc(F)cc2)N2N=CC=C[C@@H]12 | 26 | 20 | 50 | 23 | 27 | 14 |  |  |  |  | 
4 | COC(=O)c1c(C(=O)OC)c2cccnn2c1C(=O)c1ccc(Cl)cc1 | 30 | 31 | 57 | 24 | 26 | 18 |  |  |  |  | 
5 | Cc1ccc(C(=O)[C@H]2[C@@H]3C(=O)N(c4ccccc4)C(=O)[C@@H]3[C@@H]3C=CC=NN32)cc1 | 31 | 24 | 73 | 29 | 37 | 18 |  |  |  |  | 
6 | Cc1ccc(C(=O)C[n+]2ccccn2)cc1.[Br-] | 47 | 25 | 81 | 27 | 40 | 20 |  |  |  |  | 
7 | O=C(c1ccc(Cl)cc1)[C@H]1[C@@H]2C(=O)N(c3ccccc3)C(=O)[C@@H]2[C@@H]2C=CC=NN21 | 28 | 28 | 54 | 34 | 28 | 18 |  |  |  |  | 
8 | COC(=O)[C@H]1[C@H](C(=O)OC)[C@H](C(=O)c2ccc(C)cc2)N2N=CC=C[C@@H]12 | 47 | 37 | 59 | 29 | 38 | 17 |  |  |  |  | 
9 | O=C(c1ccc(F)cc1)[C@H]1[C@@H]2C(=O)N(c3ccccc3)C(=O)[C@@H]2[C@@H]2C=CC=NN21 | 27 | 25 | 63 | 25 | 28 | 16 |  |  |  |  | 
10 | COC(=O)[C@@H]1[C@H](C(=O)OC)[C@H](C(=O)c2ccc(Cl)cc2)N2N=CC=C[C@@H]12 | 33 | 32 | 56 | 25 | 39 | 18 |  |  |  |  | 
11 | Cc1ccc(C(=O)[C@@H]2C[C@H](C#N)[C@@H]3C=CC=NN23)cc1 | 46 | 23 | 67 | 30 | 39 | 19 |  |  |  |  | 
12 | CCOC(=O)c1cc(C(=O)c2ccc(Cl)cc2)n2ncccc12 | 25 | 33 | 48 | 30 | 25 | 20 |  |  |  |  | 
13 | COC(=O)[C@H]1[C@H](C(=O)OC)[C@H](C(=O)c2ccc(Cl)cc2)N2N=CC=C[C@@H]12 | 23 | 31 | 54 | 27 | 36 | 15 |  |  |  |  | 
14 | COC(=O)[C@H]1[C@H](C(=O)OC)[C@H](C(=O)c2ccc(F)cc2)N2N=CC=C[C@@H]12 | 29 | 35 | 51 | 27 | 35 | 17 |  |  |  |  | 
15 | CCOC(=O)c1cc(C(=O)c2ccc(F)cc2)n2ncccc12 | 27 | 23 | 48 | 22 | 22 | 20 |  |  |  |  | 
16 | COC(=O)c1c(C(=O)OC)c2cccnn2c1C(=O)c1ccc(F)cc1 | 27 | 21 | 52 | 21 | 23 | 15 |  |  |  |  | 
17 | COC(=O)[C@@H]1[C@H](C(=O)OC)[C@H](C(=O)c2ccc(C)cc2)N2N=CC=C[C@@H]12 | 41 | 37 | 62 | 30 | 39 | 19 |  |  |  |  | 
18 | N#C[C@H]1C[C@@H](C(=O)c2ccc(Cl)cc2)N2N=CC=C[C@@H]12 | 30 | 28 | 57 | 35 | 29 | 14 |  |  |  |  | 
19 | O=C(N[C@H](CO)[C@H](O)c1ccc([N+](=O)[O-])cc1)C(Cl)Cl [CHLORAMPHENICOL] |  |  |  |  |  |  | 19 | 25 | 26 | 40 | 30
20 | COC(=O)c1c(C(=O)OC)c2cccnn2c1C(=O)c1ccc(C)cc1 | 46 | 25 | 65 | 29 | 26 | 19 |  |  |  |  | 
21 | O=C(C[n+]1ccccn1)c1ccc(Cl)cc1.[Br-] | 36 | 36 | 57 | 29 | 32 | 20 |  |  |  |  | 
22 | O=C(C[n+]1ccccn1)c1ccc(F)cc1.[Br-] | 38 | 31 | 61 | 19 | 31 | 20 |  |  |  |  | 
